From ChEMBL document CHEMBL3044892, “Primary study on mode of action for macrocyclic fungicide candidates (7B3, D1) against Rhizoctonia solani Kuhn” (J Agric Food Chem, 2010)
In brackets after ≈: the same amount, converted by molar mass. Activity calls are given as the source filed them. No cut-off for these calls is given here.

Assays:
Rhizoctonia solani [1] = experiment: Fungicidal activity against Rhizoctonia solani assessed as disorganized organelles and decreased in the hyphae cytoplasm at 50 ug/mL by Transmission electron micrography; format: functional, organism-based
In short: (§1)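 R. solani grown 3 days on PDA with 0 or 50 μg mL-1 test compound; 5 mm hyphal tips from colony margin fixed in 4% glutaraldehyde at 4 C, then 1% osmium tetroxide, acetone-dehydrated, Epon-embedded; thin sections double-stained with uranyl acetate and lead citrate, examined by TEM versus untreated control.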

Rhizoctonia solani [2] = experiment: Fungicidal activity against Rhizoctonia solani assessed as reduction in mycelia growth at 50 ug/mL; format: functional, organism-based
Verticillium dahliae = experiment: Fungicidal activity against Verticillium dahliae assessed as inhibition rate; format: functional
Sclerotinia sclerotiorum = experiment: Fungicidal activity against Sclerotinia sclerotiorum assessed as inhibition rate; format: functional
Alternaria kikuchiana [3] = experiment: Fungicidal activity against Alternaria kikuchiana Tanaka assessed as inhibition rate; format: functional
Rhizoctonia solani [4] = experiment: Fungicidal activity against Rhizoctonia solani assessed as inhibition rate; format: functional
Rhizoctonia solani [5] = experiment: Fungicidal activity against Rhizoctonia solani assessed as disappearance of septal pore caps at 50 ug/mL by Transmission electron micrography; format: functional, organism-based; in short: as §1
Fulvia fulva = experiment: Fungicidal activity against Passalora fulva Cooke Ciferri assessed as inhibition rate; format: functional
Rhizoctonia solani [6] = experiment: Fungicidal activity against Rhizoctonia solani assessed as mycelia rough surface and formed irregular ramification or abnormal configuration at 50 ug/mL by scanning electron micrography; format: functional, organism-based
In short: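 Hyphal tips (5 mm) cut from margins of R. solani colonies grown 3 days on PDA containing 0 or 50 μg mL-1 compound; glutaraldehyde (4%, 4 C) and osmium tetroxide fixation, graded acetone dehydration, critical-point drying, gold coating; imaged by SEM at 18-20 kV accelerating voltage.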

Rhizoctonia solani [7] = experiment: Fungicidal activity against Rhizoctonia solani assessed as inhibition of intact mycelia respiration at 10 ug/mL by […]; format: functional
In short: (§2)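 Intact R. solani mycelia from 5-day PD shake culture (25 C, 150 rpm), washed, resuspended at 50 mg fresh weight mL-1 in 0.1 M phosphate buffer pH 7.2 with 2% glucose; treated with 10 or 100 μg mL-1; O2 uptake by oxygraph at 25 C before and after addition; inhibition = (R0-R1)/R0 × 100; n = 3.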

[8] = tested on: Colletotrichum orbiculare; experiment: Fungicidal activity against Colletotrichum orbiculare assessed as inhibition rate; format: functional
Rhizoctonia solani [9] = experiment: Fungicidal activity against Rhizoctonia solani assessed as thicker hyphae and abnormally thickened walls of the septa at 50 ug/mL by Transmission electron micrography; format: functional, organism-based; in short: as §1
Rhizoctonia solani [10] = experiment: Fungicidal activity against Rhizoctonia solani assessed as inhibition of intact mycelia respiration at 100 ug/mL by […]; format: functional; in short: as §2
Phyllosticta = experiment: Fungicidal activity against Phyllospicpa physaleos Sacc., by mycelium growth rate test; format: functional, organism-based
Rhizoctonia solani [11] = experiment: Fungicidal activity against Rhizoctonia solani by mycelium growth rate test; format: functional, organism-based
Botrytis cinerea = experiment: Fungicidal activity against Botryotinia fuckeliana by mycelium growth rate test; format: functional, organism-based
Rhizoctonia solani [12] = experiment: Fungicidal activity against Rhizoctonia solani assessed as prevention in cotton at 140 g/ha by field efficacy trail; format: functional
Alternaria kikuchiana [13] = experiment: Fungicidal activity against Alternaria kikuchiana by mycelium growth rate test; format: functional, organism-based
Rhizoctonia solani [14] = experiment: Fungicidal activity against Rhizoctonia solani assessed as induction of electrolyte leakage from hyphae at 50 ug/mL by cell membrane permeability assay; format: functional, organism-based

Row | SMILES | inhibition (Rhizoctonia solani [1]) | inhibition (Rhizoctonia solani [2]) | inhibition (Rhizoctonia solani [6]) | inhibition at 10 µg/mL (Rhizoctonia solani [7]) [%] | Activity (Rhizoctonia solani [9]) | inhibition at 100 µg/mL (Rhizoctonia solani [10]) [%] | further results
1 | F[B-](F)(F)F.O=C1CCCCCCCCCCC[NH2+]CCO1 | Active | Active | Active | 1.67 | Active | 3 | inhibition (INH) (Verticillium dahliae): 86.9%; inhibition (INH) (Sclerotinia sclerotiorum): 85.7%; inhibition (INH) (Alternaria kikuchiana [3]): 85.7%; inhibition (INH) (Rhizoctonia solani [4]): 96%; Activity (Rhizoctonia solani [5]): Active; inhibition (INH) (Fulvia fulva): 89.3%; inhibition (INH) [8]: 73.2%
2 | CCCO/N=C1\CCCCCCCCCCC(=O)NCCC1 | Active | Active | Active | 3.39 | Active | 12.1 | EC50 (Phyllosticta): 1.9 mg/L (≈ 6.12 µM); EC50 (Rhizoctonia solani [11]): 4.6 mg/L (≈ 14.8 µM); EC50 (Botrytis cinerea): 8.6 mg/L (≈ 27.7 µM); Activity (Rhizoctonia solani [12]): 64%; EC50 (Alternaria kikuchiana [13]): 1.2 mg/L (≈ 3.86 µM)
3 | CC(C)(C)C(=O)C(Oc1ccc(Cl)cc1)n1cncn1 (stereo unspecified) |  |  |  |  |  |  | Activity (Rhizoctonia solani [14]): inactive
4 | CO/C=C(/C(=O)OC)c1ccccc1Oc1cc(Oc2ccccc2C#N)ncn1 [AZOXYSTROBIN] |  |  |  | 84.9 |  |  | 
